Key:
[1] = Nitric oxide scavenging activity by naphthylethylenediamine dihydrochloride based Griesse-Ilosavay method
Summary of the method: (§1)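 Modified Griess-Ilosavay assay. Test sample in DMSO was mixed with potassium phosphate buffer (10 mM, pH 7.4) and sodium nitroprusside (10 mM stock), then incubated at 25 °C for 150 min to form nitrite. Sulphanilic acid reagent (0.33%) and N-(1-naphthyl)ethylenediamine dihydrochloride (0.1% w/v) were added, and the mixture stood 1–2 min. Absorbance was read at 546 nm against a blank. Ascorbic acid was the positive control and DMSO the blank. IC50 was obtained by […].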

[2] = Nitric oxide scavenging activity by naphthylethylenediamine dihydrochloride based Griesse-Ilosavay method relative to ascorbic acid; summary of the method: as §1

Compound	IC50 [1] [µM]	Ratio IC50 [2]
O=Cc1ccc(C(c2c(O)[nH]c(=O)[nH]c2=O)c2c(O)[nH]c(=O)[nH]c2=O)cc1	330	–
COc1ccc(C(c2c(O)n(C)c(=O)n(C)c2=O)c2c(O)n(C)c(=O)n(C)c2=O)cc1	234	–
CC1(C)CC(=O)C(C(c2ccc(C=O)cc2)c2c(O)[nH]c(=O)[nH]c2=O)=C(O)C1 (centres undefined)	439	–
Cc1ccc(C(C2=C(O)CC(C)(C)CC2=O)c2c(O)[nH]c(=O)[nH]c2=O)cc1 (centres undefined)	432	–
Cn1c(O)c(C(C2=C(O)CC(C)(C)CC2=O)c2ccccc2)c(=O)n(C)c1=O (centres undefined)	290	–
Cn1c(O)c(C(c2ccc(O)cc2)c2c(O)n(C)c(=O)n(C)c2=O)c(=O)n(C)c1=O	310	–
Cn1c(O)c(C(c2cccc(Br)c2)c2c(O)n(C)c(=O)n(C)c2=O)c(=O)n(C)c1=O	70.1	–
Cn1c(O)c(C(c2ccc3ccccc3c2)c2c(O)n(C)c(=O)n(C)c2=O)c(=O)n(C)c1=O	79.1	–
Cc1ccc(C(c2c(O)n(C)c(=O)n(C)c2=O)c2c(O)n(C)c(=O)n(C)c2=O)cc1	230	–
CC1(C)CC(=O)C(C(c2ccccc2)c2c(O)[nH]c(=O)[nH]c2=O)=C(O)C1 (centres undefined)	361	–
O=C1O[C@H]([C@@H](O)CO)C(O)=C1O [ASCORBIC ACID]	618	–
CC1(C)CC(=O)C(C(C2=C(O)CC(C)(C)CC2=O)c2ccc([N+](=O)[O-])cc2)=C(O)C1	281	–
O=c1[nH]c(O)c(C(c2ccc(Cl)cc2)c2c(O)[nH]c(=O)[nH]c2=O)c(=O)[nH]1	304	–
Cc1ccc(C(c2c(O)[nH]c(=O)[nH]c2=O)c2c(O)[nH]c(=O)[nH]c2=O)cc1	377	–
Cn1c(O)c(C(C2=C(O)CC(C)(C)CC2=O)c2ccc(C=O)cc2)c(=O)n(C)c1=O (centres undefined)	380	–
COc1ccc(C(c2c(O)[nH]c(=O)[nH]c2=O)c2c(O)[nH]c(=O)[nH]c2=O)cc1	206	–
Cn1c(O)c(C(c2ccc(Cl)cc2)c2c(O)n(C)c(=O)n(C)c2=O)c(=O)n(C)c1=O	75	–
O=c1[nH]c(O)c(C(c2ccc3ccccc3c2)c2c(O)[nH]c(=O)[nH]c2=O)c(=O)[nH]1	308	–
Cn1c(O)c(C(c2ccc([N+](=O)[O-])cc2)c2c(O)n(C)c(=O)n(C)c2=O)c(=O)n(C)c1=O	69	–
Cn1c(O)c(C(C2=C(O)CC(C)(C)CC2=O)c2ccc([N+](=O)[O-])cc2)c(=O)n(C)c1=O (centres undefined)	466	–
Cn1c(O)c(C(c2ccc(C=O)cc2)c2c(O)n(C)c(=O)n(C)c2=O)c(=O)n(C)c1=O	113	–
Cc1cccc(C(c2c(O)n(C)c(=O)n(C)c2=O)c2c(O)n(C)c(=O)n(C)c2=O)c1	174	–
Cn1c(O)c(C(C2=C(O)CC(C)(C)CC2=O)c2ccc(Cl)cc2Cl)c(=O)n(C)c1=O (centres undefined)	175	500
